From ChEMBL document CHEMBL1124000, “N-acylphenylalanines and related compounds. A new class of oral hypoglycemic agents” (1988)
Where a SMILES comes first, the peptide text is derived from it.

These compounds were tested on Mus musculus (assay: Hypoglycemic activity was determined as decrease in blood glucose at a dose 250 mg/kg in fasting mice after peroral administration.). Conditions: route oral.
Type: functional
Method in brief: (§1)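 Male ICR-CD1 mice, 5 weeks old, fasted 18 h, groups of five. Given orally as a suspension in 0.5% (carboxymethyl)cellulose-0.14 M NaCl, 1 mL/kg; vehicle-treated control group run in parallel. Doses 500, 250, 100, 50, 25 and 10 mg/kg. Blood drawn from carotid 1 h after dosing; glucose measured enzymatically by glucose-oxidase-peroxidase; Student's t test (p < 0.05).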

Compound | Decrease [%]
O=C(O)[C@H]1Cc2ccccc2CN1C(=O)c1ccccc1 | <20
O=C(O)/C(=C/c1ccccc1)NC(=O)c1ccccc1 | <20
O=C(O)[C@@H]1Cc2ccccc2CN1C(=O)c1ccccc1 | <20
O=C(N[C@@H](Cc1ccccc1)C(=O)O)c1ccncc1 | <20
O=C(N[C@H](Cc1ccccc1)C(=O)O)c1ccccc1 | <20
O=C(N[C@H](Cc1ccccc1)C(=O)O)C1CCCC1 | <20
O=C(O)[C@H](Cc1ccccc1)NC(=O)[C@@H]1CCCN1C(=O)c1ccccc1 | <20
Cc1cccc(C(=O)N[C@@H](Cc2ccccc2)C(=O)O)c1 | <20
O=C(N[C@@H](Cc1ccccc1)C(=O)O)c1ccc2ccccc2n1 | <20
O=C(O)[C@H](Cc1ccccc1)NCc1ccccc1 | <20
O=C(O)[C@H](Cc1ccccc1)NC(=O)[C@H]1CCCN1C(=O)c1ccccc1 | <20
O=C(N[C@@H](Cc1ccccc1)C(=O)O)C1CCCCCC1 | <20
O=C(O)/C(=C\c1ccccc1)NC(=O)c1ccccc1 | <20
O=C(N[C@@H](Cc1ccccc1)C(=O)O)c1cnc2ccccc2c1 | <20
O=C(N[C@@H](Cc1ccccc1)C(=O)O)c1cccnc1 | <20
O=C(N[C@@H](Cc1ccccc1)C(=O)O)c1ccc2ncccc2c1 | <20
Cc1ccccc1C(=O)N[C@@H](Cc1ccccc1)C(=O)O | <20
O=C(N[C@@H](Cc1ccccc1)C(=O)O)c1cccc2ccccc12 | <20
CC(=O)N1CCC[C@H]1C(=O)N[C@@H](Cc1ccccc1)C(=O)O (Ac-Pro-Phe-OH) | <20

What follows are compounds tested on Mus musculus (assay: Hypoglycemic activity at the lowest dose that causing 20% blood glucose decrease (fasting mice, po)). Conditions: not given.
Type: functional
Method in brief: as §1

Compound | Dose [mg/kg]
O=C(N[C@@H](Cc1ccccc1)C(=O)O)c1ccccc1 | 150
O=C(N[C@@H](Cc1ccccc1)C(=O)O)C1CCCC1 | 50
COc1ccc(C(=O)N[C@@H](Cc2ccccc2)C(=O)O)cc1 | 100
O=C(N[C@@H](Cc1ccccc1)C(=O)O)c1cc2ccccc2o1 | 100
O=C(N[C@@H](Cc1ccccc1)C(=O)O)C1CC=CCC1 (some centres not stated) | 100
O=C(N[C@@H](Cc1ccccc1)C(=O)O)c1ccc2ccccc2c1 | 250
O=C(N[C@@H](Cc1ccccc1)C(=O)O)C1CCCCC1 | 100
O=C(N[C@@H](Cc1ccccc1)C(=O)O)c1ccc2c(c1)OCO2 | 100
O=C(N[C@@H](Cc1ccccc1)C(=O)O)c1ccc2c(c1)CCC2 | 250
CCOc1ccc(C(=O)N[C@@H](Cc2ccccc2)C(=O)O)cc1 | 100
Cc1ccc(C(=O)N[C@@H](Cc2ccccc2)C(=O)O)cc1 | 100
O=C(NC(Cc1ccccc1)C(=O)O)c1ccccc1 (configuration not stated) | 500
CCCCNC(=O)NS(=O)(=O)c1ccc(C)cc1 [TOLBUTAMIDE] | 25
